Experimental data as given in ChEMBL document CHEMBL1146220, “Rational optimization of the binding affinity of CD4 targeting peptidomimetics with potential anti HIV activity” (J Med Chem, 2007).
Numbered stars: 1 amine (or outer) side, 2 acyl side, 3 side chain; on linkers, the order of the positions; unused ones are H or OH. Square brackets hold non-standard residues; d marks the D form. Peptide text beside a SMILES is read from it. * marks the point of attachment. Acetyl(2-naphthyloxy) = O=C(COc1ccc2ccccc2c1)*; Alaninol(O-CO) = C[C@@H](COC(=O)[*:2])N[*:1]; NH(1-Adamantyl) = C1C2CC3CC1CC(N*)(C2)C3; X1 = O=C(OC[C@@H]1CCCN1[*:1])[*:2]; X2 = S=C(NC1CC1)OC[C@@H]1CCCN1*; X3 = O=C(COc1cccc2cccnc12)*; NHcHex = C1CCC(N*)CC1; NHcPent = C1CCC(N*)C1; NHtBu = CC(C)(C)N*

Columns and labels:
[1] = target: T-cell surface glycoprotein CD4 (Homo sapiens, UniProt P01730); assay: Binding affinity to CD4 by SPR assay
Method in brief: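 Test ligands passed over the CD4 SPR surface at a series of concentrations, recording the concentration-dependent maximum response units (RU). Surface regenerated between runs with short pulses of 100 mM H3PO4. Only the lower concentrations (generally up to 50 µM) fitting a one-site binding model were used. KD was taken as the concentration at RUmax/2.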

[2] = Half life by pronase digestion assay; format: ADME; conditions: pronase (protease digestion)
Method in brief: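 Pronase digestion was run at 37 °C. Aliquots were taken at 5, 10, 15, 20 and 30 min and quenched with 1 M acetic acid. Hydrolysis products were identified as M+H+/Na+/K+ ions, and t1/2 was derived from the disappearance time course.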

| Compound | Kd [1] | half-life [2] |
| --- | --- | --- |
| CC(C)[C@H](NC(=O)[C@H](CCCCN)NC(=O)COc1cccc2cccnc12)C(=O)NCC(=O)N[C@H](C(=O)N[C@@H](C)COC(=O)NC(C)(C)C)[C@@H](C)O (X3-KVGT[Alaninol(O-CO)]-NHtBu) | 13 µM |  |
| CC(C)[C@H](NC(=O)[C@H](CCCCN)NC(=O)COc1ccc2ccccc2c1)C(=O)NCC(=O)N[C@H](C(=O)N[C@@H](C)COC(=O)NC(C)(C)C)C(C)O (single isomer, unassigned) | 20 µM |  |
| CC(C)[C@H](NC(=O)[C@H](CCCCN)NC(=O)COc1ccc2ccccc2c1)C(=O)NCC(=O)N[C@H](C(=O)N1CCC[C@H]1COC(=O)NC1CCCC1)[C@@H](C)O ({Acetyl(2-naphthyloxy)}-KVGT[X1]-NHcPent) | 16 µM |  |
| CCOC(=O)CNC(=O)OC[C@@H]1CCCN1C(=O)[C@@H](NC(=O)CNC(=O)[C@@H](NC(=O)[C@H](CCCCN)NC(=O)COc1ccc2ccccc2c1)C(C)C)[C@@H](C)O ({Acetyl(2-naphthyloxy)}-KVGT[X1]G-OEt) | 26 µM | 23 min |
| CC(C)[C@H](NC(=O)[C@H](CCCCN)NC(=O)COc1ccc2ccccc2c1)C(=O)NCC(=O)N[C@H](C(=O)N[C@@H](C)COC(=O)NC12CC3CC(CC(C3)C1)C2)[C@@H](C)O ({Acetyl(2-naphthyloxy)}-KVGT[Alaninol(O-CO)]-{NH(1-Adamantyl)}) | 80 µM |  |

The remaining lines, values ahead:

| Kd [1] | half-life [2] | Compound |
| --- | --- | --- |
| 62 µM |  | CC(C)[C@H](NC(=O)[C@H](CCCCN)NC(=O)COc1ccc2ccccc2c1)C(=O)NCC(=O)N[C@H](C(=O)N[C@@H](C)COC(=O)NC1CCCC1)[C@@H](C)O ({Acetyl(2-naphthyloxy)}-KVGT[Alaninol(O-CO)]-NHcPent) |
| 35 µM | 27.3 min | CC(C)[C@H](NC(=O)[C@H](CCCCN)NC(=O)COc1ccc2ccccc2c1)C(=O)NCC(=O)N[C@H](C(=O)N1CCC[C@H]1COC(=O)NC1CCCCC1)[C@@H](C)O ({Acetyl(2-naphthyloxy)}-KVGT[X1]-NHcHex) |
| 26 µM |  | CC(C)[C@H](NC(=O)[C@H](CCCCN)NC(=O)COc1cccc2cccnc12)C(=O)NCC(=O)N[C@H](C(=O)N1CCC[C@H]1COC(=O)NC(C)(C)C)[C@@H](C)O (X3-KVGT[X1]-NHtBu) |
| 27 µM |  | CC(C)[C@H](NC(=O)[C@H](CCCCN)NC(=O)COc1ccc2ccccc2c1)C(=O)NCC(=O)N[C@H](C(=O)N1CCC[C@H]1COC(=S)NC1CC1)[C@@H](C)O ({Acetyl(2-naphthyloxy)}-KVGT-X2) |
| 6 µM |  | CC(C)[C@H](NC(=O)[C@H](CCCCN)NC(=O)COc1ccc2ccccc2c1)C(=O)NCC(=O)N[C@H](C(=O)N1CCC[C@H]1COC(=O)NC(C)(C)C)[C@@H](C)O ({Acetyl(2-naphthyloxy)}-KVGT[X1]-NHtBu) |
| 6000 µM | 6 min | H-NMWQKVGTPL-OH |
